In ChEMBL document CHEMBL1828575, “Design, synthesis and antiproliferative activities of biarylolefins based on polyhydroxylated and carbohydrate scaffolds” (Eur J Med Chem, 2011):

Legend:
Type in all cases: functional
SF-268 = test: Cytotoxicity against human SF268 cells assessed as cellular growth at 10 uM after 48 hrs by SRB assay
Method in brief: (§1)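 NCI-60 panel lines grown in RPMI 1640 with 5% FBS and 2 mM L-glutamine. Plated at 5000–40,000 cells/well and preincubated 24 h at 37 °C, 5% CO₂, with time-zero plates fixed in TCA. Compounds, dissolved in DMSO and diluted in medium, were applied for 48 h. Cells were TCA-fixed (10% final for adherent, 16% for suspension) and stained with 0.4% SRB in 1% acetic acid. Dye was solubilised in 10 mM Tris base and read at 515 nm; growth was expressed as a percentage of untreated control.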

COLO 205 = test: Cytotoxicity against human COLO205 cells assessed as cellular growth at 10 uM after 48 hrs by SRB assay
Method in brief: (§2)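 NCI60 single-dose screen of cells in RPMI 1640 with 5% FBS and 2 mM L-glutamine, preincubated 24 h at 37 °C, 5% CO₂. Cells were then exposed 48 h to compound added from DMSO stock. TCA-fixed, stained with 0.4% SRB in 1% acetic acid, dye solubilised in 10 mM Tris base and read at 515 nm. Growth is given as percent of untreated control.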

HL-60(TB) [1] = test: Cytotoxicity against human HL-60(TB) cells assessed as cellular growth at 10 uM after 48 hrs by SRB assay
MOLT-4 = test: Cytotoxicity against human MOLT4 cells assessed as cellular growth at 10 uM after 48 hrs by SRB assay; method in brief: as §1
SR = test: Cytotoxicity against human SR cells assessed as cellular growth at 10 uM after 48 hrs by SRB assay; method in brief: as §1
HCT-15 = test: Cytotoxicity against human HCT15 cells assessed as cellular growth at 10 uM after 48 hrs by SRB assay; method in brief: as §2
LOX IMVI = test: Cytotoxicity against human LOXIMVI cells assessed as cellular growth at 10 uM after 48 hrs by SRB assay; method in brief: as §2
OVCAR-4 = test: Cytotoxicity against human OVCAR4 cells assessed as cellular growth at 10 uM after 48 hrs by SRB assay; method in brief: as §1
MDA-MB-468 = test: Cytotoxicity against human MDA-MB-468 cells assessed as cellular growth at 10 uM after 48 hrs by SRB assay; method in brief: as §1
HOP-62 = test: Antitumor activity against human HOP62 cells after 48 hrs by SRB assay; details: HOP-62, 48 h
Method in brief: (§3)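 NCI60 panel in RPMI 1640 with 5% FBS and 2 mM L-glutamine. Cells were plated at 5000–40,000/well by doubling time, held 24 h, then time-zero plates were TCA-fixed. Five concentrations (10-fold or half-log dilutions of DMSO stocks) were applied for 48 h at 37 °C, 5% CO2. Cells were fixed with cold TCA (10% final adherent, 16% suspension) and stained with 0.4% SRB. Bound dye was dissolved in 10 mM Tris and read at 515 nm. GI50, TGI and LC50 were calculated per line.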

SNB-19 = test: Antitumor activity against human SNB19 cells after 48 hrs by SRB assay; details: SNB-19, 48 h
Method in brief: (§4)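 NCI60 panel cells grown in RPMI 1640 with 5% FBS and 2 mM L-glutamine, plated at 5000–40,000 cells/well and preincubated 24 h at 37 °C, 5% CO₂. Compound was added from DMSO at five concentrations, 10-fold or 1/2 log dilutions, then incubated 48 h.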

Malme-3M = test: Antitumor activity against human MALME-3M cells after 48 hrs by SRB assay; method in brief: as §3
SK-MEL-5 = test: Antitumor activity against human SK-MEL-5 cells after 48 hrs by SRB assay; details: SK-MEL-5, 48 h; method in brief: as §4
OVCAR-3 = test: Antitumor activity against human OVCAR3 cells after 48 hrs by SRB assay; details: OVCAR-3, 48 h; method in brief: as §3
[2] = Antitumor activity against human Hs 578T cells after 48 hrs by SRB assay; method in brief: as §3
DU-145 = test: Antitumor activity against human DU145 cells after 48 hrs by SRB assay; details: DU-145, 48 h; method in brief: as §3
SN12C = test: Antitumor activity against human SN12C cells after 48 hrs by SRB assay; method in brief: as §4
OVCAR-5 = test: Antitumor activity against human OVCAR5 cells after 48 hrs by SRB assay; details: OVCAR-5, 48 h; method in brief: as §3
UACC-257 = test: Antitumor activity against human UACC257 cells after 48 hrs by SRB assay; details: UACC-257, 48 h; method in brief: as §4
HCC 2998 = test: Antitumor activity against human HCC2998 cells after 48 hrs by SRB assay; details: HCC 2998, 48 h; method in brief: as §3
A549 = test: Antitumor activity against human A549 cells after 48 hrs by SRB assay; details: A549, 48 h; method in brief: as §3
HL-60(TB) [3] = test: Antitumor activity against human HL-60(TB) cells after 48 hrs by SRB assay; details: HL-60, 48 h
Method in brief: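 NCI60 screen: cells grown in RPMI 1640 with 5% FBS and 2 mM L-glutamine, plated at 5000–40,000 cells/well by doubling time, preincubated 24 h at 37 °C with 5% CO2. Compounds were diluted from DMSO stocks and given for 48 h, at five concentrations for dose response. A time-zero plate was TCA-fixed. Cells were TCA-fixed, stained with 0.4% SRB and read at 515 nm, with growth expressed relative to untreated controls.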

[4] = read-out: LC50 (the source's name)
[5] = read-out: pLC50 (the source's name) (converted)

COc1ccc(/C(=C2/O[C@@H]([C@H]3COC(C)(C)O3)[C@H]3OC(C)(C)O[C@@H]23)c2cc(OC)c(OC)c(OC)c2)cc1O
Activity (SF-268): 36.3% | Activity (COLO 205): 120.76% | Activity (HL-60(TB) [1]): 20.71% | Activity (MOLT-4): 59.94% | Activity (SR): 25.4% | Activity (HCT-15): 26.94% | Activity (LOX IMVI): 36.94% | Activity (OVCAR-4): 99.15% | Activity (MDA-MB-468): 96.42% | GI50 (HOP-62): 5.93 µM | TGI (HOP-62): 25.5 µM | CC50 (HOP-62; [4]): 96.8 µM | GI50 (SNB-19): 4.28 µM | TGI (SNB-19): > 100 µM | CC50 (SNB-19; [4]): > 100 µM | GI50 (Malme-3M): 5.46 µM | LC50 (concentration killing 50% of cells present at time zero) (Malme-3M): > 100 µM | TGI (Malme-3M): > 100 µM | GI50 (SK-MEL-5): 2.69 µM | LC50 (SK-MEL-5): 49.3 µM | TGI (SK-MEL-5): 11.2 µM | GI50 (OVCAR-3): 2.38 µM | TGI (OVCAR-3): 5.34 µM | CC50 (OVCAR-3; [4]): 22.9 µM | GI50 [2]: 2.83 µM | TGI [2]: 7.88 µM | CC50 [2, 4]: > 100 µM | GI50 (DU-145; read-out: GI50): 3.29 µM | CC50 (DU-145; [4]): > 100 µM | TGI (DU-145; read-out: TGI): 13.8 µM | GI50 (DU-145; read-out: pGI50 (converted)): 3.31 µM | CC50 (DU-145; [5]): > 100 µM | TGI (DU-145; read-out: pTGI (converted)): 13.2 µM | GI50 (SN12C; read-out: GI50): 5.82 µM | CC50 (SN12C; [4]): > 100 µM | TGI (SN12C; read-out: TGI): > 100 µM | GI50 (SN12C; read-out: pGI50 (converted)): 5.62 µM | CC50 (SN12C; [5]): > 100 µM | TGI (SN12C; read-out: pTGI): > 100 µM | GI50 (OVCAR-5; read-out: GI50): > 1 µM | CC50 (OVCAR-5; [4]): > 100 µM | TGI (OVCAR-5; read-out: TGI): > 100 µM | GI50 (OVCAR-5; read-out: pGI50 (converted)): 100 µM | CC50 (OVCAR-5; [5]): > 100 µM | TGI (OVCAR-5; read-out: pTGI (converted)): > 100 µM | GI50 (UACC-257; read-out: GI50): > 1 µM | CC50 (UACC-257; [4]): > 100 µM | TGI (UACC-257; read-out: TGI): > 100 µM | GI50 (UACC-257; read-out: pGI50 (converted)): 100 µM | CC50 (UACC-257; [5]): > 100 µM | TGI (UACC-257; read-out: pTGI (converted)): > 100 µM | GI50 (HCC 2998; read-out: GI50): 1.32 µM | CC50 (HCC 2998; [4]): > 100 µM | TGI (HCC 2998; read-out: TGI): > 100 µM | GI50 (HCC 2998; read-out: pGI50 (converted)): 20.9 µM | CC50 (HCC 2998; [5]): > 100 µM | TGI (HCC 2998; read-out: pTGI (converted)): > 100 µM | GI50 (A549; read-out: GI50): 2.32 µM | CC50 (A549; [4]): > 100 µM | TGI (A549; read-out: TGI): > 100 µM | GI50 (A549; read-out: pGI50 (converted)): 23.4 µM | CC50 (A549; [5]): > 100 µM | TGI (A549; read-out: pTGI (converted)): > 100 µM | GI50 (HL-60(TB) [3]; read-out: GI50): 3.39 µM | CC50 (HL-60(TB) [3]; [4]): > 100 µM | TGI (HL-60(TB) [3]; read-out: TGI): 23.3 µM | GI50 (HL-60(TB) [3]; read-out: pGI50 (converted)): 3.39 µM | CC50 (HL-60(TB) [3]; [5]): > 100 µM | TGI (HL-60(TB) [3]; read-out: pTGI (converted)): 23.4 µM
